# High-throughput results as filed in PubChem.
# FN deposition inh: inhibitors of fibronectin matrix deposition, primary screen, AH1F cells, Alexa488-fibronectin fluorescence, plate reader | inhibition, % at 12.6 µM | 350,000 tested, 0.086% active | AH1F fibroblasts, overnight | AID 743247, 2014;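 active = mean inhibition across replicates of 30% or more, regardless of how many single replicates reach that level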;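 note: positive control wells lacked labelled fibronectin entirely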
#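 Test system: AH1F fibroblast monolayer depositing Alexa488-labelled fibronectin into matrix. Input: 10000 cells per well. Technique: fluorescence, ex 485 nm, em 525 nm. Buffer or medium: DMEM plus 2% serum, read in PBS. Timing: 1 h cell adhesion before compound, then overnight fibronectin incubation. Compound: single dose, pinned. Read-out basis: inhibition from reduced deposited-fibronectin fluorescence.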
# FGF22 binding: binders of human FGF22 protein, primary screen, FGF22 synaptogenesis inhibitor project, biophysical, thermal shift, single point; Fibroblast growth factor 22 (Homo sapiens), Q9HCT0; recombinant FGF22 thermal shift, SYPRO orange fluorescence; percent of sucrose octasulfate shift, DMSO zero; activity (Tm shift, normalised), % at 9.99 µM; 340,000 tested, 1.5% active; AID 651658, 2012;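 active = mean Tm shift, scaled 0 neutral to 100 positive control, at about 1.3% or above, every replicate too, limit read from the data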
# PGC1a acetyl inh: inhibitors of PGC1a acetylation signal, primary screen, cell-based, U2OS, AlphaScreen, inhibitor mode | AlphaScreen anti-acetyl-lysine; with virally co-expressed GCN5 acetyltransferase | inhibition, % at 15.6 µM | 350,000 tested, 0.17% active;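 active = every replicate shows inhibition of at least 40%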;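 note: 0% = neutral control wells and 100% = positive control wells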
# ERAP1 inh: human ERAP1 aminopeptidase inhibitors, primary screen, biochemical, single point, plate reader | Endoplasmic reticulum aminopeptidase 1 (Homo sapiens), Q9NZ08 | recombinant ERAP1, Leu-AMC fluorescence, 60 min | inhibition, % at 10.7 µM | 340,000 tested, 0.15% active | AID 652197, 2013;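 active = mean replicate inhibition of at least 30%, or all replicates individually reaching that 30% level; inactive = mean below 30% and not every replicate reaching it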;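 note: 0% = neutral control wells and 100% = L-leucinethiol positive control wells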
# Target sequence (Q9NZ08 whole entry, looked up): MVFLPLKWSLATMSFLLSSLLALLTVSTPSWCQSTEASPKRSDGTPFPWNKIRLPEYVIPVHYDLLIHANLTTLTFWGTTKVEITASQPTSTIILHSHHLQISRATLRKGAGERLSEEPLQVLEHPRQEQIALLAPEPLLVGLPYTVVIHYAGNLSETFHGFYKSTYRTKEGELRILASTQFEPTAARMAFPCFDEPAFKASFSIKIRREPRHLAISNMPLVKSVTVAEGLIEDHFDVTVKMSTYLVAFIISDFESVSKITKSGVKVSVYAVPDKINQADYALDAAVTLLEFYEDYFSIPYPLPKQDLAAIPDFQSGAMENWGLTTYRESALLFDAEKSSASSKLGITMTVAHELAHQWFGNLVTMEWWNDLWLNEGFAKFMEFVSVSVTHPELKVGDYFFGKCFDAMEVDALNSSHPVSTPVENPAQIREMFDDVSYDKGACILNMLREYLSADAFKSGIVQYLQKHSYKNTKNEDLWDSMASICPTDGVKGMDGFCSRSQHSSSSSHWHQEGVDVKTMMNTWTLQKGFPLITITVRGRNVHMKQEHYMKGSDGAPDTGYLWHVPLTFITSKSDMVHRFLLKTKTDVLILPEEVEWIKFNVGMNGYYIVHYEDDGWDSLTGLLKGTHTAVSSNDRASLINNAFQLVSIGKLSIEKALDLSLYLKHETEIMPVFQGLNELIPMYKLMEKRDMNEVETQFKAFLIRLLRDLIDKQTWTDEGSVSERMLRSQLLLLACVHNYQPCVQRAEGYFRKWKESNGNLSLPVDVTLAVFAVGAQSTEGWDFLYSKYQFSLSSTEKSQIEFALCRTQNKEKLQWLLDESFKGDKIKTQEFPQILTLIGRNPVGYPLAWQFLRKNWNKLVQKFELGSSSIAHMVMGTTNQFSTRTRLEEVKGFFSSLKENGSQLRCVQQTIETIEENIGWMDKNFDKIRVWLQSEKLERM
# SIRT5 inh: SIRT5 desuccinylase inhibitors, primary screen, biochemical, fluorescence imaging, single point, set 5; NAD-dependent protein deacylase sirtuin-5, mitochondrial (Homo sapiens), Q9NXA8; Purified SirT5, succinyl-peptide AMC, trypsin-coupled fluorescence; inhibition, % at 15 µM; 330,000 tested, 1.1% active; AID 652115, 2013; in the data active = inhibition above about 15%
# Active calls of the source: *; · = no result given; ! = a repeat was not active. Compounds with a hit are over-represented: about 2.2% of the library has one in this group of screens.
SMILES,FN deposition inh,FGF22 binding,PGC1a acetyl inh,ERAP1 inh,SIRT5 inh
O=C(Nc1ccccc1F)N1C[C@@H]2N[C@H](C1)C2c1ccc(/C=C/c2ccccc2)cc1 (stereo not given in full),8.9,·,-7.4,1.7,26.9*
O=C(c1cc([N+](=O)[O-])ccc1N1CCCCC1)N1CCCC1,11.4,0.1,·,1.6,0.1
CC(=O)Nc1cccc(C(=O)/C=C/c2ccc(/C=C/C(=O)c3cccc(NC(C)=O)c3)cc2)c1,-16.0,43.1*,·,2.5,-2.6
CC(Sc1nnc(COc2ccc(Cl)cc2)n1Cc1ccccc1)C(=O)O (stereo not given),9.9,·,-5.5,4.5,-1.6
CN1CCn2cnc(C(=O)N[C@@H](Cc3ccccc3)C(=O)OC(C)(C)C)c2C1=O,3.2,43.6*,·,2.1,·
Cc1c(C(=O)OCC(=O)N2CC(C)CC(C)C2)oc2ccccc12 (stereo not given),6.7,45.9*,·,0.0,-6.6
CCCCCCCCCCC(C(=O)O)C1(C(=O)O)CCC(=O)O1 (stereo not given),·,-0.2,12.9,38.5*,1.5
CCc1nc2ccccc2c(C(=O)Oc2ccc(C(=O)OC)cc2)c1C,-12.4,43.9*,13.5,-3.7,0.0
CC(C)(C)[S@](=O)N1Cc2cc(C(=O)N[C@@H]3CCN(Cc4ccccc4)C3)nc(-c3cccc(-c4cncnc4)c3)c2[C@@H]1CCO,5.5,·,·,·,·
CC(C)(C)OC(=O)N(CCc1ccccc1)Cc1ccc(OCc2cccc(NC(=O)C3CC3)c2)cc1,·,-0.2,·,5.8,18.3*
CC1(C)NC(=O)N(CCCCOc2ccc(Cl)cc2C=O)C1=O,-0.1,43.1*,·,0.3,-2.4
O=C(C[C@H]1C[C@H]2c3cc(NC(=O)NC4CCCC4)ccc3O[C@H]2[C@@H](CO)O1)NC1CCCC1,1.7,0.3,-9.9,2.5,-8.6
C=C1C(C(=O)Nc2cccc(OC)c2)C1C(=O)Nc1cccc(OC)c1 (stereo not given),-8.6,44.2*,-32.6,1.1,-1.0
c1ccc(-c2nnsc2-c2nc3ccccc3[nH]2)cc1,-2.0,43.3*,3.4,-4.9,-5.6
Cc1ccc2nc(SCC(=O)Nc3ccc(F)cc3)nc(=O)n2c1,4.5,-0.1,76.3*,1.8,-1.6
COc1ccccc1NC(=O)COC(=O)/C=C/c1ccccc1[N+](=O)[O-],·,·,-7.4,·,·
O=C(CN1CCc2ccccc2C1)NC1CCCC1,-6.2,43.1*,·,-2.3,0.1
Cc1ccccc1-c1nn[nH]n1,1.6,·,-0.5,·,·
CCc1cccc(CC)c1NC(=S)N1CCn2cccc2C1c1ccncc1 (stereo not given),3.8,42.2,-5.1,3.5,17.3*
C[C@H](CO)N1C[C@H](C)[C@@H](CN(C)Cc2ccc(C(=O)O)cc2)OCc2cn(nn2)CCCC1=O,3.2,-0.2,10.8,-1.7,12.2
O=C(C[C@@H]1CC[C@H]2[C@@H](COC[C@H](O)CN2S(=O)(=O)c2cccc(F)c2)O1)NCCCN1CCOCC1,6.9,0.0,-3.7,-1.5,-4.4
C[C@H](CO)N1C[C@H](C)[C@H](CN(C)Cc2ccc(C(=O)Nc3ccccc3N)cc2)Oc2ccc(NC(=O)Cc3ccccc3)cc2C1=O,·,-0.1,1.0,-3.5,11.9
C[C@H]1CCCCO[C@H](CN(C)Cc2ccc(C(F)(F)F)cc2)[C@@H](C)CN([C@@H](C)CO)C(=O)c2cc(NS(=O)(=O)c3cccs3)ccc2O1,·,-0.4,-13.3,1.3,15.7*
NS(=O)(=O)c1ccc(N/N=C/c2ccccc2C(=O)O)c([N+](=O)[O-])c1,-0.6,43.2*,·,6.7,2.4
O=C(CCSc1nnc(-c2ccncc2)o1)Nc1ccccc1,2.7,·,-1.9,·,·
SMILES,FN deposition inh,FGF22 binding,PGC1a acetyl inh,ERAP1 inh,SIRT5 inh
CCOC(=O)N1CCN(C(=O)C2CCN(S(=O)(=O)c3ccc(F)cc3)CC2)CC1,0.8,43.2*,0.9,-10.8,-6.7
CC(C)(C)c1ccc(N/N=C(\C#N)S(=O)(=O)C(C)(C)C)cc1,9.1,0.3,·,7.7,-1.5
CCOc1cccc2sc(N(CCCN(C)C)C(=O)c3ccc(S(=O)(=O)N(C)c4ccccc4)cc3)nc12,7.2,43.5*,·,-1.7,1.8
CN1CCN(Cc2c(C#N)c3ccccc3n2C)CC1,-7.6,·,7.9,·,·
CCCC#Cc1cnc2c(c1)C(=O)N([C@@H](C)CO)C[C@@H](C)[C@H](CN(C)S(=O)(=O)c1cccc(OC)c1)O2,·,-0.5,-13.7,1.5,29.0*
O=C1Nc2ccccc2C(=O)N2[C@H](c3cccc(Br)c3)[C@@H]3C(=O)N(Cc4ccccc4)C(=O)[C@@H]3[C@H]12,-9.5,-0.4,·,-0.6,·
Cc1cccc(NC(=O)c2ccc(C3SCC(=O)N3CCc3ccccc3)cc2)c1 (stereo not given),32.6*,0.1,-3.0,0.4,-3.3
C/C=C/c1ccc2c(c1)O[C@H](CN(C)C(=O)NC1CCCC1)[C@H](C)CN([C@H](C)CO)S2(=O)=O,-12.8,-0.3,-8.0,-0.3,15.8*!
CCOC(=O)C1=C(c2ccccc2)N=c2s/c(=C\c3ccc(O)cc3)c(=O)n2C1c1cccs1 (stereo not given),·,0.4,-0.4,-2.7,0.0
Cc1ccc(Nc2cc(C)nc3nc(C)nn23)cc1,1.5,-0.2,·,1.5,5.2
CCNC(=O)CCSc1nnc(-c2ccncc2)o1,·,0.2,·,5.9,20.2*
Cn1cnc(S(=O)(=O)N2CCCCN3[C@H](CO)[C@@H](c4ccc(C5=CCCC5)cc4)[C@H]3C2)c1,·,0.4,-4.8,1.0,3.2
COc1ccc2c3c(n(C)c2c1)[C@H](CO)N(Cc1ccccc1OC)CC31CCN(C(=O)C2CC2)CC1,·,0.1,-7.3,-2.3,-2.4
CCCCCC(=O)Nc1cc(S(=O)(=O)O)cc2cc(S(=O)(=O)O)cc(O)c12,-1.6,0.4,·,9.5,35.9*
COCC(=O)N1C[C@@H](C)[C@H](OC)CN(C)C(=O)c2ccc(NC(=O)NC(C)C)cc2OC[C@H]1C,-3.1,0.0,-6.6,1.2,-7.9
COc1cccc(CNC(=O)CCc2nnc3ccc(NCCCN4CCCC4=O)nn23)c1,30.0*,0.0,2.0,-5.5,-2.1
CCCCNC(=O)Nc1nc2ccc(CC)cc2s1,34.0*,-0.1,·,-1.4,-5.2
CCOC(=O)C1=C(C)N=c2s/c(=C\c3ccc(OCC(=O)O)c(OC)c3)c(=O)n2C1c1ccc(OC)cc1 (stereo not given),-1.6,·,5.5,11.4,7.6
O=C(Nc1ccc(F)cc1)N[C@H]1CC[C@H](CCNC(=O)c2ccccc2F)O[C@@H]1CO,·,·,-0.7,-3.4,1.5
OC1CCCN(CC(O)c2ccccc2)C1 (stereo not given),-2.0,42.9*,-12.5,0.9,-0.5
COc1cccc(NC(=O)C[C@@H]2CC[C@H]3[C@H](COc4ccc(NC(C)=O)cc4C(=O)N3C)O2)c1,-0.1,-0.1,-1.4,-1.3,0.2
